Here are results for three compounds from ChEMBL document CHEMBL4842319, “Synthesis of alkynylated 1,2,4-oxadiazole/1,2,3-1H-triazole glycoconjugates: Discovering new compounds for use in chemotherapy against lung carcinoma and Mycobacterium tuberculosis” (Eur J Med Chem, 2021).

≈ marks a conversion by molar mass, not a printed value.

A word on the MIC: it is the least concentration at which growth counts as inhibited. For orientation: CC50 means the concentration giving 50% cytotoxicity.

Series [1] can be described thus: Selectivity index, ratio of CC50 for human HepG2 cells to MIC for antimycobacterial activity against Mycobacterium tuberculosis H37Rv ATCC 27294. Type of series: toxicity. The settings on record: read-out: Selectivity Index.
A short description of series [2]: Selectivity index, ratio of CC50 for mouse RAW264.7 cells to MIC for antimycobacterial activity against Mycobacterium tuberculosis H37Rv ATCC 27294. Conditions: read-out: Selectivity Index. Type of series: toxicity.
Series [3] concerns Mycobacterium tuberculosis. Put plainly: Antimycobacterial activity against Mycobacterium tuberculosis H37Rv ATCC 27294 assessed as inhibition of bacterial growth incubated for 9 days by resazurin microtiter assay. Type of series: functional. Conditions: H37Rv ATCC 27294, 216 h, time 9 day. A digest of the protocol: (§1)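 REMA broth microdilution in 7H9-S medium, run in duplicate. Test compounds were serially two-fold diluted on the plate from 64 to 0.5 µg/mL. Inoculum taken from fresh Löwenstein-Jensen culture, adjusted to McFarland no. 1 and diluted 1:20. Plates were sealed and incubated at 37 °C in normal atmosphere for 9 days, then resazurin was added. Rifampicin and ethambutol served as standards. MIC reported in µg/mL.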
On the technique in general: Alamar Blue is a resazurin reagent that responds to reducing activity.

A short description of series [4]: Cytotoxicity against human HepG2 cells assessed as reduction in cell viability incubated for 48 hrs by MTT assay. Type of series: cell-based. A digest of the protocol:
(§2)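 RAW 264.7 macrophages and HepG2 cells were cultured in DMEM at 37 °C, 5% CO2. For the assay, 10⁵ cells/well were preincubated for 24 h, then exposed to compounds at […] for 48 h, in duplicate. MTT (5 mg/mL in PBS) was added for 2 h and absorbance read at 570 nm. Untreated wells served as the negative control. CC50 obtained by regression analysis.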
In general terms: Tetrazolium dyes change colour on reduction, which living cells bring about.

Series [5] concerns SK-MEL-103. As to the kind of experiment: Cytotoxicity against human SK-MEL-103 cells assessed as inhibition of cell proliferation at 25 uM incubated for 72 hrs by MTT assay relative to control. Type of series: functional. Further details: scale not given: the % may be the effect or the level left. Put shortly: (§3)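 Tumor lines from NCI. PC-3, HCT-116 and NCIH-460 were grown in RPMI 1640; SKMEL-103 and AGP-01 in DMEM; all with 10% FBS at 37 °C, 5% CO2. Seeding was 0.3×10⁶ cells/mL for SKMEL-103 and AGP-01, 0.1×10⁶ for PC-3 and NCIH-460, and 0.7×10⁵ for HCT-116. Cells were exposed to compound at 25 µM for 72 h. Cells were centrifuged, 1% MTT added for 3 h, formazan dissolved in DMSO and read at 570 nm.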

The nature of series [6]: Cytotoxicity against mouse RAW264.7 cells assessed as reduction in cell viability incubated for 48 hrs by MTT assay. Type of series: cell-based. Put shortly: as §2
In series [7] the test system is PC-3. As to the kind of experiment: Cytotoxicity against human PC-3 cells assessed as inhibition of cell proliferation at 25 uM incubated for 72 hrs by MTT assay relative to control. Type of series: functional. Set-up: scale not given: the % may be the effect or the level left. Put shortly: as §3
Series [8] relates to Mycobacterium tuberculosis. As to the kind of experiment: Antimycobacterial activity against Mycobacterium tuberculosis H37Ra ATCC 25177 assessed as inhibition of bacterial growth incubated for 9 days by resazurin microtiter assay. Conditions: H37Ra ATCC 25177, 216 h, time 9 day. Type of series: functional. Put shortly:
as §1

For series [9], the system named is HCT-116. As to the kind of experiment: Cytotoxicity against human HCT-116 cells assessed as inhibition of cell proliferation at 25 uM incubated for 72 hrs by MTT assay relative to control. Type of series: functional. Further details: scale not given: the % may be the effect or the level left. Put shortly: as §3
Series [10] is described as follows: Cytotoxicity against human AGP01 cells assessed as inhibition of cell proliferation at 25 uM incubated for 72 hrs by MTT assay relative to control. Type of series: functional. Further details: scale not given: the % may be the effect or the level left. A digest of the protocol: as §3
A short description of series [11]: Cytotoxicity against African green monkey Vero cells assessed as reduction in cell viability measured after 5 days by MTT assay. Type of series: cell-based. The settings on record: chlorocebus sabaeus, time 5 day. A digest of the protocol: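 Vero cells in DMEM with 10% inactivated FBS, plated at 1×10⁴ cells/well 24 h before treatment. Compounds were applied at 800, 400, 200, 100 and 50 µM, with at most 0.8% DMSO, for 5 days at 37 °C. MTT (1 mg/mL) was added for 4 h, formazan solubilised in DMSO and OD570 read. CC50 is the concentration giving a 50% reduction in absorbance.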

Series [12] concerns NCI-H460. Put plainly: Cytotoxicity against human NCI-H460 cells assessed as inhibition of cell proliferation at 25 uM incubated for 72 hrs by MTT assay relative to control. Type of series: functional. Further details: scale not given: the % may be the effect or the level left. A digest of the protocol:
as §3

Series [13] concerns Mycobacterium tuberculosis. Put plainly: Antimycobacterial activity against Mycobacterium tuberculosis H37Rv ATCC 27294 assessed as inhibition of bacterial growth by agar dilution method. Type of series: functional.
Series [14] relates to Mycobacterium tuberculosis. As to the kind of experiment: Antitubercular activity against Mycobacterium tuberculosis H37Rv. Type of series: functional.

Turning to `COc1ccc(-c2noc(N(Cc3cn(C[C@H](CO[C@@H]4C=C[C@H](OC(C)=O)[C@@H](COC(C)=O)O4)OC(C)=O)nn3)C3CCCCC3)n2)cc1`, the selectivity ratio is 4.41 in [1] and 2.7 in series [2]. The MIC in series [3] worked out at 32 µg/mL (≈ 46.9 µM); in series [8] it was 16 µg/mL (≈ 23.4 µM). For the same compound, the CC50 at 48 h was 141 µg/mL (≈ 207 µM) in series [4] and 86.3 µg/mL (≈ 126 µM) in series [6]. Also, the Activity is on record as 29.8% in series [5]; 21.6% in series [7]; 24.2% in [9]; 59.2% in series [10]; 24.2% in series [12]. The CC50 at 120 h in series [11] worked out at 575 µM.

With `CCCCCc1ccc(-c2cn(CC(O)COc3cccc4c3OCC3(CCCCC3)C4=O)nn2)cc1` (centres undefined), the MIC in [13] is 0.78 µg/mL (≈ 1.55 µM).

Compound `CC(C)c1ccc(-c2nc(CN3CCN(c4ccnc5c(-c6cccnc6)cccc45)CC3)no2)cc1` returned a minimal inhibitory concentration (MIC) in series [14] of 0.25 µg/mL (≈ 0.51 µM).
